Consider ten compounds from ChEMBL document CHEMBL1141291, “Bioactive constituents of the roots of Polyalthia cerasoides” (J Nat Prod, 2007).

≈ marks a conversion by molar mass, not a printed value. Calls of active or inactive are those of the source. The rule behind the calls is not given here. Some results are limits rather than exact numbers.

One assay has as its system NCI-H187. As to the kind of experiment: Cytotoxicity against human NCI-H187 cells. In kind it is functional, cell-based. In outline: (§1)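 Tested on human epidermoid carcinoma (KB), breast cancer (BC1) and small cell lung cancer (NCI-H187) cell lines. Growth was read by a colorimetric method following Skehan and co-workers. Ellipticine was run as the reference substance.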

A further assay has as its system KB. As to the kind of experiment: Cytotoxicity against human KB cells. Format: functional, cell-based. The gist of the method: as §1
Assay [1] relates to Mycobacterium tuberculosis. As to the kind of experiment: Antituberculosis activity against Mycobacterium tuberculosis H37Ra by microplate alamar blue assay. In kind it is functional. For orientation: Alamar Blue is a resazurin reagent that responds to reducing activity.
Assay [2] in a line: Cytotoxicity against human BC1 cells. In kind it is functional, cell-based. In outline:
as §1

The subject of a further assay is Plasmodium falciparum. As to the kind of experiment: Antimalarial activity against multidrug-resistant Plasmodium falciparum K1 in [3H]hypoxanthine incorporation microculture radioisotope assay. In kind it is functional, organism-based. In outline:
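P. falciparum K1 maintained in culture by the Trager and Jensen method. Growth was measured in vitro by [3H]-hypoxanthine uptake in a microculture radioisotope format (Desjardins method). IC50 is the concentration giving 50% reduction in parasite growth. Artemisinin was the standard.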

For orientation: IC50 means the concentration at which inhibition is half-maximal. High values mean lower potency, low ones higher potency. A word on the MIC: it is the lowest concentration that inhibits growth of the organism. High values mean a less susceptible organism, low ones a more susceptible organism. As to `CCCCC#CC#CC#CCCCCCCCC(=O)O`, the half-maximal inhibitory concentration (IC50) in the assay with NCI-H187 was > 5 µg/mL; with KB it was > 5 µg/mL; in assay [2] it was 13 µg/mL (≈ 47.7 µM); in the assay on Plasmodium falciparum it was 5 µg/mL (≈ 18.4 µM). This compound showed a minimum inhibitory concentration (MIC) in assay [1] of 6.25 µg/mL (≈ 22.9 µM).
For `C=C1CC[C@@H]2O[C@]2(C)CC[C@@H]2[C@@H]1CC2(C)C`, the IC50 was 19.5 µg/mL (≈ 88.5 µM) with NCI-H187, > 5 µg/mL in the assay on KB, > 5 µg/mL in assay [2] and 2.8 µg/mL (≈ 12.7 µM) with Plasmodium falciparum. Also, the result in assay [1] was inactive.
Consider `C/C1=C\CC/C(C)=C/CC(C)(C)/C=C/C1` [ALPHA-HUMULONE], for which the IC50 (with NCI-H187; in the assay on KB; in assay [2]) was > 5 µg/mL each time. Besides, it took 6.25 µg/mL (≈ 30.6 µM) to inhibit growth in assay [1] (MIC). Moreover, the result in the assay on Plasmodium falciparum was inactive.
In turn, `C[C@@H]1CC[C@H]2[C@@H](C)C(=O)O[C@@H]3O[C@@]4(C)CC[C@@H]1[C@]32OO4` [ARTEMISININ] showed an IC50 in the assay with Plasmodium falciparum of 0.001 µg/mL (≈ 0.00354 µM).
`COc1ccc2c(c1)c(-c1c3c4c(cc5c(c4c4ccc(OC)cc14)OCO5)CCN3)c1c3c(cc4c(c32)OCO4)CCN1` [BIDEBILINE E] showed an MIC in assay [1] of 6.25 µg/mL (≈ 10.7 µM). The compound also gave a half-maximal inhibitory concentration (IC50) in the assay on Plasmodium falciparum of 4.2 µg/mL (≈ 7.18 µM).
On to `COc1cc2c(cc1O)[C@H](Cc1ccc(OC)c(OC)c1)N(C)CC2` [CODAMINE], for which the IC50 in the assay with NCI-H187 is > 5 µg/mL; in the assay with KB, > 5 µg/mL; in assay [2], > 5 µg/mL; with Plasmodium falciparum, 4.2 µg/mL (≈ 12.2 µM). Also, in assay [1], the result was inactive.
As for `Cc1c2ccncc2c(C)c2c1[nH]c1ccccc12` [ELLIPTECINE], the values for the IC50 (in the assay on NCI-H187; in the assay on KB; in assay [2]) were 0.32 µg/mL (≈ 1.3 µM), 0.36 µg/mL (≈ 1.46 µM) and 0.26 µg/mL (≈ 1.06 µM), respectively.
Consider `NNC(=O)c1ccncc1` [ISONIAZID], for which it took 0.05 µg/mL (≈ 0.365 µM) to inhibit growth in assay [1] (MIC).
Still for that read-out and setting: then `NC[C@H]1O[C@H](O[C@H]2[C@H](O)[C@@H](O[C@H]3O[C@H](CO)[C@@H](O)[C@H](N)[C@H]3O)[C@H](N)C[C@@H]2N)[C@H](O)[C@@H](O)[C@@H]1O.O=S(=O)(O)O` [KANAMYCIN SULFATE], with 2.5 µg/mL.
`COc1ccc(C[C@H]2c3cc(OC)c(OC)cc3CCN2C)cc1O` [LAUDANIDINE]: the IC50 in the assay with NCI-H187 is > 5 µg/mL; in the assay on KB it was > 5 µg/mL; in assay [2] it was > 5 µg/mL; in the assay on Plasmodium falciparum, 7 µg/mL (≈ 20.4 µM). Further, in assay [1], the result was inactive.
